Experiments:
[1] = target: T1, Serotonin 3 (5-HT3) receptor (Rattus norvegicus) (UniProt P35563+Q9JJ16); assay: 5-hydroxytryptamine 3 receptor antagonistic activity was measured by the inhibition of 5H+ T-induced bradycardia after iv administration of 1 ug/kg dose in urethane-anesthetized rats; assay type: functional, organism-based
Procedure, shortened: (§1)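 Urethane-anesthetized rats. First 5HT challenge 30 μg/kg iv gives a transient bradycardia. Once heart rate is back at steady state (≤5 min), test compound or saline goes in via the femoral vein. 5HT 30 μg/kg iv is repeated 15 min later. % inhibition is the difference between first and second bradycardia at peak, each animal its own control. Means ± SEM, groups of 3–16 rats.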

[2] = target: T1, Serotonin 3 (5-HT3) receptor (Rattus norvegicus); assay: 5-hydroxytryptamine 3 receptor antagonistic activity measured by inhibition of 5-HT-induced bradycardia (iv administration 10 ug/kg dose in urethane-anesthetized rats); assay type: functional, organism-based; procedure, shortened: as §1
[3] = target: T1, Serotonin 3 (5-HT3) receptor (Rattus norvegicus); assay: 5-hydroxytryptamine 3 receptor antagonistic activity was measured by the inhibition of 5H+ T-induced bradycardia after iv administration of 3 ug/kg dose in urethane-anesthetized rats; assay type: functional, organism-based
Procedure, shortened: (§2)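 Urethane-anesthetized rats; antagonist or saline given iv via femoral vein after heart rate settled (≤5 min) from an initial 5HT challenge (30 µg/kg iv). 5HT was given again 15 min later. Peak bradycardia measured, each rat its own control; % inhibition = difference between first and second responses. Groups of 3–16 rats, means ± SEM.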

[4] = target: T1, Serotonin 3 (5-HT3) receptor (Rattus norvegicus); assay: 5-hydroxytryptamine 3 receptor antagonistic activity was measured by the inhibition of 5H+ T-induced bradycardia after po administration of 100 ug/kg dose in urethane-anesthetized rats; assay type: functional, organism-based
Procedure, shortened: (§3)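 Fasted rats dosed by gavage (5 mL/kg) with compound or distilled-water vehicle. Urethane anesthesia and surgical preparation 15–20 min before challenge. 5HT 0.03 mg/kg iv given 1 h after dosing. Peak bradycardia is compared with vehicle-treated controls. Means ± SEM, groups of 3–11 rats.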

[5] = target: T1, Serotonin 3 (5-HT3) receptor (Rattus norvegicus); assay: 5-hydroxytryptamine 3 receptor antagonistic activity was measured by the inhibition of 5H+ T-induced bradycardia after po administration of 1000 ug/kg dose in urethane-anesthetized rats; assay type: functional, organism-based; procedure, shortened: as §3
[6] = target: T1, Serotonin 3 (5-HT3) receptor (Rattus norvegicus); assay: Inhibition of 5-HT-induced bradycardia by 5-hydroxytryptamine 3+; assay type: functional
[7] = target: T1, Serotonin 3 (5-HT3) receptor (Rattus norvegicus); assay: Compound was tested for the inhibition of 5-HT-induced bradycardia after peroral administration of 0.3 mg/kg at 0.5 hours in urethane-anesthetized rats; assay type: functional, organism-based; design: dose 0.3 mg/kg; settings: at 0.3 mg/kg
Procedure, shortened: (§4)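 Duration study. Antagonist or vehicle is given by oral gavage to conscious rats. Rats are then urethane-anesthetized, surgically prepared and challenged with 5HT 0.03 mg/kg iv at the stated time after dosing. Peak inhibition of bradycardia is measured against vehicle-treated controls. Means ± SEM, groups of 3–11 rats.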

[8] = target: T1, Serotonin 3 (5-HT3) receptor (Rattus norvegicus); assay: Compound was tested for the inhibition of 5-HT-induced bradycardia after peroral administration of 0.3 mg/kg at 1 hour in urethane-anesthetized rats; assay type: functional, organism-based; design: dose 0.3 mg/kg; settings: at 0.3 mg/kg; procedure, shortened: as §4
[9] = target: T1, Serotonin 3 (5-HT3) receptor (Rattus norvegicus); assay: Compound was tested for the inhibition of 5-HT-induced bradycardia after peroral administration of 0.3 mg/kg at 3 hours in urethane-anesthetized rats; assay type: functional, organism-based; design: dose 0.3 mg/kg; settings: at 0.3 mg/kg; procedure, shortened: as §4
[10] = target: T1, Serotonin 3 (5-HT3) receptor (Rattus norvegicus); assay: Compound was tested for the inhibition of 5-HT-induced bradycardia after peroral administration of 0.3 mg/kg at 6 hours in urethane-anesthetized rats; assay type: functional, organism-based; design: dose 0.3 mg/kg; settings: at 0.3 mg/kg; procedure, shortened: as §4
[11] = test system: Serotonin 3 receptor (Cavia porcellus); assay: In vitro binding affinity was measured for 5-hydroxytryptamine 3 receptor in the guinea pig ileum.
[12] = target: T1, Serotonin 3 (5-HT3) receptor (Rattus norvegicus); assay: Compound was tested for the inhibition of 5-HT-induced bradycardia after peroral administration in urethane-anesthetized rats
[13] = target: T1, Serotonin 3 (5-HT3) receptor (Rattus norvegicus); assay: 5-hydroxytryptamine 3 receptor antagonistic activity as inhibition of 5-HT-induced bradycardia after iv administration of 100 ug/kg dose in urethane-anesthetized rats; assay type: functional, organism-based; procedure, shortened: as §1
[14] = target: T1, Serotonin 3 (5-HT3) receptor (Rattus norvegicus); assay: Compound was tested for the inhibition of 5-HT-induced bradycardia after intravenous administration of 1 ug/kg dose in urethane-anesthetized rats; assay type: functional, organism-based; procedure, shortened: as §2
[15] = target: T1, Serotonin 3 (5-HT3) receptor (Rattus norvegicus); assay: Compound was tested for the inhibition of 5-HT-induced bradycardia after peroral administration of 10 mg/kg at 1 hour in urethane-anesthetized rats; assay type: functional, organism-based; design: dose 10 mg/kg; settings: at 10 mg/kg; procedure, shortened: as §4
[16] = target: T1, Serotonin 3 (5-HT3) receptor (Rattus norvegicus); assay: Compound was tested for the inhibition of 5-HT-induced bradycardia after peroral administration of 1000 ug/kg dose in urethane-anesthetized rats; assay type: functional, organism-based; procedure, shortened: as §3
[17] = target: T1, Serotonin 3 (5-HT3) receptor (Rattus norvegicus); assay: Compound was tested for the inhibition of 5-HT-induced bradycardia after peroral administration of 10 mg/kg at 3 hours in urethane-anesthetized rats; assay type: functional, organism-based; design: dose 10 mg/kg; settings: at 10 mg/kg; procedure, shortened: as §4
[18] = target: T1, Serotonin 3 (5-HT3) receptor (Rattus norvegicus); assay: Compound was tested for the inhibition of 5-HT-induced bradycardia after peroral administration of 0.03 mg/kg at 1 hour in urethane-anesthetized rats; assay type: functional, organism-based; design: dose 0.03 mg/kg; settings: at 0.03 mg/kg; procedure, shortened: as §4
[19] = target: T1, Serotonin 3 (5-HT3) receptor (Rattus norvegicus); assay: Compound was tested for the inhibition of 5-HT-induced bradycardia after peroral administration of 0.03 mg/kg at 3 hours in urethane-anesthetized rats; assay type: functional, organism-based; design: dose 0.03 mg/kg; settings: at 0.03 mg/kg; procedure, shortened: as §4
[20] = target: T1, Serotonin 3 (5-HT3) receptor (Rattus norvegicus); assay: Compound was tested for the inhibition of 5-HT-induced bradycardia after peroral administration of 0.03 mg/kg at 6 hours in urethane-anesthetized rats; assay type: functional, organism-based; design: dose 0.03 mg/kg; settings: at 0.03 mg/kg; procedure, shortened: as §4

| SMILES | inhibition [1] [%] | inhibition [2] [%] | inhibition [3] [%] | inhibition [4] [%] | inhibition [5] [%] | ED50 [6] [mg/kg] | inhibition [7] [%] | inhibition [8] [%] | inhibition [9] [%] | inhibition [10] [%] | -Log KB [11] | ED50 [12] [mg/kg] | inhibition [13] [%] | inhibition [14] [%] | inhibition [15] [%] | inhibition [16] [%] | inhibition [17] [%] | inhibition [18] [%] | inhibition [19] [%] | inhibition [20] [%] |
| --- | --- | --- | --- | --- | --- | --- | --- | --- | --- | --- | --- | --- | --- | --- | --- | --- | --- | --- | --- | --- |
| CC1Cc2cc(Cl)cc(C(=O)OC3CC4CCC(C3)N4C)c2O1 (stereo not given) | 5.6 | 69 | 50.8 | 33.1 | 94.7 | 0.0042 | 92.6 | 66.2 | 60.5 | 0 | 7.88 | 0.179 | – | – | – | – | – | – | – | – |
| Cc1cc2c(c(C(=O)OC3CC4CCC(C3)N4C)c1)OC(C)C2 (stereo not given) | – | 66.7 | 14.4 | – | – | 0.0126 | – | – | – | – | 7.32 | 5.17 | 78.2 | 3.3 | 74.8 | 11.6 | 0 | – | – | – |
| CN1[C@@H]2CC[C@H]1C[C@@H](OC(=O)c1cc(Cl)cc3c1OC(C)(C)C3)C2 | – | 82.7 | 19.3 | – | – | 0.0046 | – | – | – | – | 7.92 | 0.0088 | – | – | – | – | – | 86.2 | 58 | 20.6 |

— ChEMBL document CHEMBL1125286, “Zatosetron, a potent, selective, and long-acting 5HT3 receptor antagonist: synthesis and structure-activity relationships” (J Med Chem, 1992)
